# The source made the active and inactive calls. No cut-off for these calls is given here.
# Legend:
# [1] = test system: HCT-116; experiment: Anticancer activity against human HCT-116 cells assessed as inhibition of cell viability incubated for 16 hrs by MTT assay; format: functional, cell-based; settings: HCT-116, 16 h
# [2] = Cytotoxicity against HEK293 cells assessed as reduction in cell viability incubated for 16 hrs by MTT assay; format: toxicity, cell-based; settings: human
# [3] = test system: HCT-116; experiment: Induction of ROS generation in human HCT-116 cells at 0.5 to 1 uM incubated for 16 hrs by CellROX Red staining based confocal microscope analysis; format: functional, cell-based; settings: dose 0.5-1 µM
# How it was run: (§1)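 HCT116 cells treated 16 h with compound (0.5 or 1 μM where dosed); stained 30 min with MitoTracker Deep Red FM (membrane potential) or CellROX Red FM (ROS); confocal imaging; mean fluorescence intensity quantified from five fields.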
# [4] = test system: HCT-116; experiment: Induction of mitochondrial membrane potential loss in human HCT-116 cells at 0.5 to 1 uM incubated for 16 hrs by mitotracker red staining based confocal microscope analysis; format: functional, cell-based; settings: dose 0.5-1 µM; how it was run: as §1
# [5] = test system: HCT-116; experiment: Induction of mitochondrial fission in human HCT-116 cells assessed as decrease in DRP1 phosphorylation at S637 at 0.5 to 1 uM incubated for 8 to 24 hrs by immunoblotting analysis; format: functional, cell-based; settings: dose 0.5-1 µM, time 8-24 hrs
# How it was run: (§2)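 Immunoblot in HCT116 cells: p-DRP1 S616, p-DRP1 S637, DRP1, Mitofusin1, Mitofusin2 and MFF over time (0, 8, 16, 24 h); p-DRP1 S616, S637, DRP1, Mitofusin1 and OPA at 0.5 and 1 μM. β-Actin loading control.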
# [6] = test system: HCT-116; experiment: Induction of mitochondrial fission in human HCT-116 cells assessed as increase in DRP1 phosphorylation at S616 at 0.5 to 1 uM incubated for 8 to 24 hrs by immunoblotting analysis; format: functional, cell-based; settings: dose 0.5-1 µM, time 8-24 hrs; how it was run: as §2
# [7] = test system: HCT-116; experiment: Induction of ROS production in human HCT-116 cells assessed as deterioration of mitochondrial length and area at 1 uM incubated for 16 hrs in presence of CellLight Mitochondria-GFP by confocal microscopy analysis; format: functional, cell-based
# How it was run: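 HCT116 cells transfected with CellLight Mitochondria-GFP, treated 1 μM for 16 h; confocal images quantified for mitochondrial length and area.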
IC50 [1],SMILES,IC50 at 16 h [2],Activity [3],Activity [4],Activity [5],Activity [6],Activity [7]
7.1 µM,C/C=C/C/C(C)=C\[C@H]1C/C=C/C=C/C[C@H](C)/C=C/[C@@H](OC)C/C=C/[C@@H](O)CC(=O)O1,11.8 µM,–,–,–,–,–
23 µM,CCCCC[C@@H]1C/C=C/C=C/C[C@H](C)/C=C(\C)[C@@H](OC)C/C=C/[C@@H](O)CC(=O)O1,20.2 µM,inactive,inactive,inactive,Active,Active
0.1 µM,C/C=C/C/C(C)=C\[C@H]1C/C=C/C=C/C[C@H](C)/C=C(\C)[C@@H](OC)C[C@@H](O)C[C@@H](O)CC(=O)O1,20.8 µM,–,–,–,–,–
